The source made the active and inactive calls.
How the values were obtained:
Rattus norvegicus [1] = species on record: Rattus norvegicus; experiment: Displacement of [3H]GABA from rat cerebral cortex GABA receptor at 10^-5 M; format: tissue-based
Summary of the method: (§1)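 Radioligand binding screen run at a single test concentration of 10^-5 M. Each target used its stated receptor source (human recombinant CHO or HEK-293 cells, endogenous cell lines, or rat tissue membranes) with the listed radioligand.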

U-937 = experiment: Displacement of [125I]TNF-alpha from TNF-alpha receptor in human U937 cells at 10^-5 M; format: cell-based; summary of the method: as §1
[2] = molecular target: Adrenergic receptor alpha-1 (Rattus norvegicus) (UniProt P15823+P23944+P43140); experiment: Displacement of [3H]prazosin from rat cerebral cortex Alpha-1 adrenergic receptor at 10^-5 M; format: tissue-based
Summary of the method: (§2)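 Radioligand displacement screen with the test agent at a single 10^-5 M concentration; receptor source and radioligand per target as tabulated (recombinant human cell lines or rat cerebral cortex/urinary bladder).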

Rattus norvegicus [3] = species on record: Rattus norvegicus; experiment: Displacement of [3H]TCP from rat cerebral cortex PCP receptor at 10^-5 M; format: tissue-based; summary of the method: as §2
Mus musculus [4] = experiment: Anticonvulsant activity in mouse assessed as protection against maximal electric shock-induced seizures at 3 mg/kg, ip measured after 0.5 hrs; format: functional, organism-based
Summary of the method: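 Mice dosed ip with suspension in 0.5% methylcellulose; maximal electroshock applied at the listed time after dosing. Protection = abolition of hindlimb tonic extension component of seizure; reported as animals protected/animals tested.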

Rattus norvegicus [5] = experiment: Anticonvulsant activity in pilocarpine-induced status epilepticus Sprague-Dawley rat model at 30 mg/kg, ip after 4 hrs during post stage 3 seizure; format: functional, organism-based
Summary of the method: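 Rats given pilocarpine 50 mg/kg ip and observed to first convulsive seizure (Racine stage 3–5, time zero); test drug then given ip in 0.5% methylcellulose. Efficacy = halting further stage 3–5 convulsive seizures; scored protected/tested, time after first stage 3 seizure.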

Mus musculus [6] = experiment: Anticonvulsant activity in mouse assessed as protection against subcutaneous pentylenetetrazol-induced seizures at 30 mg/kg, ip measured after 0.5 hrs; format: functional, organism-based
Summary of the method: (§3)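 Mice dosed ip as 0.5% methylcellulose suspension; pentylenetetrazole 85 mg/kg in 0.9% NaCl injected subcutaneously into posterior midline, animals watched at least 30 min. Protection = no threshold seizure (single clonic spasm episode lasting ≥5 s); scored protected/tested.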

Mus musculus [7] = experiment: Anticonvulsant activity in mouse assessed as protection against subcutaneous pentylenetetrazol-induced seizures at 30 mg/kg, ip measured after 4 hrs; format: functional, organism-based; summary of the method: as §3
[8] = molecular target: Adenosine receptor A3 (Homo sapiens) (UniProt P0DMS8); experiment: Displacement of [125I]ABMECA from human recombinant adenosine A3 receptor expressed in HEK293 cells at 10^-5 M; format: cell-based; summary of the method: as §1
Adenosine receptor A3 (Homo sapiens), sequence (P0DMS8 whole entry): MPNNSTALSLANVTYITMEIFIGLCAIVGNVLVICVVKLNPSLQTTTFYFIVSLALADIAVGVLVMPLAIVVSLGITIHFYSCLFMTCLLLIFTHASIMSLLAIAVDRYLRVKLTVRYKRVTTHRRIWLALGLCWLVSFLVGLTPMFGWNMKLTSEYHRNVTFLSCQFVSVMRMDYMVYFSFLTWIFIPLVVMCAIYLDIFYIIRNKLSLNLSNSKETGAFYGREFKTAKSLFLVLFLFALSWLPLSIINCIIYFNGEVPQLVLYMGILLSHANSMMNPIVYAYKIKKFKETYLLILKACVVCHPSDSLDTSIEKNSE

[9] = molecular target: Beta-2 adrenergic receptor (Homo sapiens) (UniProt P07550); experiment: Displacement of [3H](-)CGP12177 from human recombinant Beta-2 adrenergic receptor expressed in CHO cells at 10^-5 M; format: cell-based; summary of the method: as §1
[10] = molecular target: Translocator protein (Rattus norvegicus) (UniProt P16257); experiment: Displacement of [3H]PK 11195 from rat heart peripheral-type benzodiazepine receptor at 10^-5 M; summary of the method: as §1
Translocator protein (Rattus norvegicus), sequence (P16257 whole entry, looked up): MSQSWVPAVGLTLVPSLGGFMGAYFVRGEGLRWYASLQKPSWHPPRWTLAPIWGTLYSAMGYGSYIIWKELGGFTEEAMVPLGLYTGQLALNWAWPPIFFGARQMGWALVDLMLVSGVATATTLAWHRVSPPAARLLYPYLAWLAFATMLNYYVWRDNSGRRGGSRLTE

[11] = molecular target: Cholecystokinin receptor type A (Homo sapiens) (UniProt P32238); experiment: Displacement of [125I]CCK-8s from human recombinant CCK-A receptor expressed in CHO cells at 10^-5 M; format: cell-based; summary of the method: as §1
[12] = molecular target: Endothelin-1 receptor (Homo sapiens) (UniProt P25101); experiment: Displacement of [125I]Endothelin-1 from human recombinant Endothelin-1 receptor expressed in CHO cells at 10^-5 M; format: cell-based; summary of the method: as §1
[13] = molecular target: C-X-C chemokine receptor type 2 (Homo sapiens) (UniProt P25025); experiment: Displacement of [125I]IL-8 from human recombinant CXCR2 receptor expressed in HEK293 cells at 10^-5 M; format: cell-based; summary of the method: as §1
C-X-C chemokine receptor type 2 (Homo sapiens), sequence (P25025 whole entry): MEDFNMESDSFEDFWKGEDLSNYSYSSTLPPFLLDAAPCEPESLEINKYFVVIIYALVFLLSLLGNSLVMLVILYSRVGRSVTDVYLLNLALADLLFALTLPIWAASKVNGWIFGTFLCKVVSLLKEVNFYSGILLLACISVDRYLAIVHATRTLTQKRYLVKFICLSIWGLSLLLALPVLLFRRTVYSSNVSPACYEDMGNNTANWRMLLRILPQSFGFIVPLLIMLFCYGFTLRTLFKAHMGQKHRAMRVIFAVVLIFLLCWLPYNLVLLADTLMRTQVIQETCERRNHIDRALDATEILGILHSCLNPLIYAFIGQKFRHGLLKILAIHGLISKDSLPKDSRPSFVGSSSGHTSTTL

[14] = molecular target: Muscarinic acetylcholine receptor M1 (Homo sapiens) (UniProt P11229); experiment: Displacement of [3H]pirenzepine from human recombinant muscarinic M1 receptor expressed in CHO cells at 10^-5 M; format: cell-based; summary of the method: as §2
[15] = molecular target: Muscarinic acetylcholine receptor M2 (Homo sapiens) (UniProt P08172); experiment: Displacement of [3H]AF-DX384 from human recombinant muscarinic M2 receptor expressed in CHO cells at 10^-5 M; format: cell-based; summary of the method: as §1
Muscarinic acetylcholine receptor M2 (Homo sapiens), sequence (P08172 whole entry): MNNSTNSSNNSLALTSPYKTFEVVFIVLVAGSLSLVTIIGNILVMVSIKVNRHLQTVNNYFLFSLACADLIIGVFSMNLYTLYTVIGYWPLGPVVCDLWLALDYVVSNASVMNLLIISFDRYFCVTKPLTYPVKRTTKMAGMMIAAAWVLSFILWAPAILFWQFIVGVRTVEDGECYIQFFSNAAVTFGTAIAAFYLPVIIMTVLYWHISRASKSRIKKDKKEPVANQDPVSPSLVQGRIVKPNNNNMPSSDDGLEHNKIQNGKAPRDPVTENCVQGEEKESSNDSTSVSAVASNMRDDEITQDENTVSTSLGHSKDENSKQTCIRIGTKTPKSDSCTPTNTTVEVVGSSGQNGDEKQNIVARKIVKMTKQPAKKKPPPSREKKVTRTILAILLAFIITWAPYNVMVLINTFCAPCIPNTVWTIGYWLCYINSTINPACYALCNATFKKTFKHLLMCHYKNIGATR

[16] = molecular target: Muscarinic acetylcholine receptor M3 (Homo sapiens) (UniProt P20309); experiment: Displacement of [3H]4-DAMP from human recombinant muscarinic M3 receptor expressed in CHO cells at 10^-5 M; format: cell-based; summary of the method: as §1
[17] = molecular target: Muscarinic acetylcholine receptor M4 (Homo sapiens) (UniProt P08173); experiment: Displacement of [3H]4-DAMP from human recombinant muscarinic M4 receptor expressed in CHO cells at 10^-5 M; format: cell-based; summary of the method: as §1
[18] = molecular target: Muscarinic acetylcholine receptor M5 (Homo sapiens) (UniProt P08912); experiment: Displacement of [3H]4-DAMP from human recombinant muscarinic M5 receptor expressed in CHO cells at 10^-5 M; format: cell-based; summary of the method: as §1
Muscarinic acetylcholine receptor M5 (Homo sapiens), sequence (P08912 whole entry): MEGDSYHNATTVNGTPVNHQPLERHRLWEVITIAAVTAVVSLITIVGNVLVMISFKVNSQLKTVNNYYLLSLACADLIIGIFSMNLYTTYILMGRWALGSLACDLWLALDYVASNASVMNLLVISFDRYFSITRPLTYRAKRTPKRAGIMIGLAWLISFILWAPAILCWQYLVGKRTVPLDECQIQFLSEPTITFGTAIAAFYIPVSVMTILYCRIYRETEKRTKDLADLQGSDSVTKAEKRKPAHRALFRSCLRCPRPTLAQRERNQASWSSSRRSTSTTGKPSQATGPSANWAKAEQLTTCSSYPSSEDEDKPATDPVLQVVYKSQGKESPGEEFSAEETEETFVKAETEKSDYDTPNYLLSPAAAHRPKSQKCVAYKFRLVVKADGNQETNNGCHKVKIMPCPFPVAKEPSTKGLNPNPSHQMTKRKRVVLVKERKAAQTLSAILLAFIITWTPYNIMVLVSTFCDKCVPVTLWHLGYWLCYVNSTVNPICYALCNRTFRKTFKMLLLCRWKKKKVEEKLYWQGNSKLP

CHO = experiment: Displacement of [3H]DADLE from human recombinant delta-type 2 opioid receptor expressed in CHO cells at 10^-5 M; format: cell-based; summary of the method: as §1
[19] = molecular target: Kappa-type opioid receptor (Rattus norvegicus) (UniProt P34975); experiment: Displacement of [3H]U 69593 from rat recombinant kappa-type opioid receptor expressed in CHO cells at 10^-5 M; format: cell-based; summary of the method: as §2
[20] = molecular target: Prostaglandin E2 receptor EP4 subtype (Homo sapiens) (UniProt P35408); experiment: Displacement of [3H]PGE2 from human recombinant prostanoid EP4 receptor expressed in HEK293 cells at 10^-5 M; format: cell-based; summary of the method: as §1
Rattus norvegicus [21] = species on record: Rattus norvegicus; experiment: Displacement of [3H]alpha,beta-MeATP from rat urinary bladder P2X receptor at 10^-5 M; summary of the method: as §2
[22] = molecular target: 5-hydroxytryptamine receptor 1A (Homo sapiens) (UniProt P08908); experiment: Displacement of [3H]8-OHDPAT from human recombinant 5-HT1A receptor expressed in HEK293 cells at 10^-5 M; format: cell-based; summary of the method: as §1
[23] = molecular target: 5-hydroxytryptamine receptor 2B (Homo sapiens, UniProt P41595); experiment: Displacement of [125I](+/-)DOI from human recombinant 5-HT2B receptor expressed in CHO cells at 10^-5 M; format: cell-based
[24] = molecular target: 5-hydroxytryptamine receptor 6 (Homo sapiens) (UniProt P50406); experiment: Displacement of [3H]LSD from human recombinant 5-HT6 receptor expressed in CHO cells at 10^-5 M; format: cell-based; summary of the method: as §1
5-hydroxytryptamine receptor 6 (Homo sapiens), sequence (P50406 whole entry): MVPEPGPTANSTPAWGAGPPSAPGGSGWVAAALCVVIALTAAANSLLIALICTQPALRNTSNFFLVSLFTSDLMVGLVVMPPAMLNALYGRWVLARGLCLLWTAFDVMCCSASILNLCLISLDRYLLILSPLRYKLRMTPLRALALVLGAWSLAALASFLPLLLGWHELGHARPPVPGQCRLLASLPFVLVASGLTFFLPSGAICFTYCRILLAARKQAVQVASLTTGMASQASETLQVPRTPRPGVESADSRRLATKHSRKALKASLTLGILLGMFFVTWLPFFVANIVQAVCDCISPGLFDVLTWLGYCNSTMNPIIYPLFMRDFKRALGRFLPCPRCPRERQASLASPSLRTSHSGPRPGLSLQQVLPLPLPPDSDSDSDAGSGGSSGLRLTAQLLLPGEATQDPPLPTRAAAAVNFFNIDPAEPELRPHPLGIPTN

Jurkat = experiment: Displacement of [3H]DTG from sigma receptor in human jurkat cells at 10^-5 M; format: cell-based; summary of the method: as §1
[25] = molecular target: Somatostatin receptor (Mus musculus) (UniProt P30935+O08858+P30875+P30873+P49660); experiment: Displacement of [125I]Tyr11-somatostatin-14 from somatostatin receptor in mouse AtT20 cells at 10^-5 M; format: cell-based; summary of the method: as §1
Somatostatin receptor (Mus musculus), sequence (P30935 whole entry): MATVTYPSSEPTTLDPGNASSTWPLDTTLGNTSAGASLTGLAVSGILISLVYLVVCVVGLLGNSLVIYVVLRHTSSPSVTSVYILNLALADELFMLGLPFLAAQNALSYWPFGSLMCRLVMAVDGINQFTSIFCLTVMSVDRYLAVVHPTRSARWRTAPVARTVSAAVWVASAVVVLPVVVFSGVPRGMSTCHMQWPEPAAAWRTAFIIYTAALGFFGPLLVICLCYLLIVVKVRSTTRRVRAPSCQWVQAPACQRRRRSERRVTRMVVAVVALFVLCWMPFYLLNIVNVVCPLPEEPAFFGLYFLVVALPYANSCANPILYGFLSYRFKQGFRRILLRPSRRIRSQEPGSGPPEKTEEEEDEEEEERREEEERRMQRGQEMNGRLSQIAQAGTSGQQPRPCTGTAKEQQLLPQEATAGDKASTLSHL
Somatostatin receptor (Mus musculus), sequence (O08858 whole entry): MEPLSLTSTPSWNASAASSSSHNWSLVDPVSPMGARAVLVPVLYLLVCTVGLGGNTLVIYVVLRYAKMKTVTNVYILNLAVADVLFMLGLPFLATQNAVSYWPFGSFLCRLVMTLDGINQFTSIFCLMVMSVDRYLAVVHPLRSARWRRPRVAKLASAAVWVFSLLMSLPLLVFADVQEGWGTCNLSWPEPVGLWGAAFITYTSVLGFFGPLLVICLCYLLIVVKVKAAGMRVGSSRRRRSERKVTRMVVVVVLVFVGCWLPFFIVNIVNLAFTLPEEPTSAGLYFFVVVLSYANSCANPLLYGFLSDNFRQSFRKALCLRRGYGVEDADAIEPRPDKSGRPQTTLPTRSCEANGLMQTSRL
Somatostatin receptor (Mus musculus), sequence (P30875 whole entry): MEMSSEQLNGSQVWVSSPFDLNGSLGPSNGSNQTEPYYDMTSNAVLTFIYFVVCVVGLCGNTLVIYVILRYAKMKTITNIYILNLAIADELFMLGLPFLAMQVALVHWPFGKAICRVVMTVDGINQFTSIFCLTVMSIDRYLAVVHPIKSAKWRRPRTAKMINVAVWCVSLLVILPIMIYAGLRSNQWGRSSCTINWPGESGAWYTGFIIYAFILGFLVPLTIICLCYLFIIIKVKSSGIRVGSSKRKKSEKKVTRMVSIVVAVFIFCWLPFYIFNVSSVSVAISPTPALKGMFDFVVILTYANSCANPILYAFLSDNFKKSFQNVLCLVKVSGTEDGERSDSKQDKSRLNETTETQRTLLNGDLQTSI
Somatostatin receptor (Mus musculus), sequence (P30873 whole entry): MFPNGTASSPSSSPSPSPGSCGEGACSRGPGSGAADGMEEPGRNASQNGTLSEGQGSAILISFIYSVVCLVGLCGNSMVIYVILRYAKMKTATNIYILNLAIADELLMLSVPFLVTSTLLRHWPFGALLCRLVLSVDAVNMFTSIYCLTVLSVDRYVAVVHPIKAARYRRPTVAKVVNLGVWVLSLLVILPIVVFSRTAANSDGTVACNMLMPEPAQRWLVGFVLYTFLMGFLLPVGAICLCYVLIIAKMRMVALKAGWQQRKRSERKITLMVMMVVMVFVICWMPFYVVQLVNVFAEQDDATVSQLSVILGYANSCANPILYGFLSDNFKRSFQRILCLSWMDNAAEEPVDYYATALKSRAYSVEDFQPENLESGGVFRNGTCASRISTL
Somatostatin receptor (Mus musculus), sequence (P49660 with tags, fused parts or gaps): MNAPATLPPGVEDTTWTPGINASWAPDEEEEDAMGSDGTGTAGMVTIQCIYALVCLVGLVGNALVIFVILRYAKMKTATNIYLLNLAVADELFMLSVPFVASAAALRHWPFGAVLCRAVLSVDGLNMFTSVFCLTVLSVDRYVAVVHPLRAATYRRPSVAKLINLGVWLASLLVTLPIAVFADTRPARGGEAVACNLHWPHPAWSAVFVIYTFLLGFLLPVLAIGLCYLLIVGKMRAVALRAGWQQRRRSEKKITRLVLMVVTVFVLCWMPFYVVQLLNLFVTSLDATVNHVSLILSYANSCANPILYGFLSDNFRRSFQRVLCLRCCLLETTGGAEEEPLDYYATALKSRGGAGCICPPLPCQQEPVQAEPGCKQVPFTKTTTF

Rattus norvegicus [26] = species on record: Rattus norvegicus; experiment: Displacement of [[…]]batrachotoxin from rat cerebral cortex Sodium channel site 2 at 10^-5 M; format: tissue-based
Rattus norvegicus [27] = species on record: Rattus norvegicus; experiment: Displacement of […] from rat cerebral cortex GABA-gated chloride channel at 10^-5 M; format: tissue-based; summary of the method: as §1
[28] = molecular target: Sodium-dependent dopamine transporter (Homo sapiens) (UniProt Q01959); experiment: Displacement of [3H]BTCP from human recombinant dopamine transporter expressed in CHO cells at 10^-5 M; format: cell-based; summary of the method: as §1
[29] = molecular target: Sodium-dependent serotonin transporter (Homo sapiens) (UniProt P31645); experiment: Displacement of [3H]imipramine from human recombinant 5-HT transporter expressed in CHO cells at 10^-5 M; format: cell-based; summary of the method: as §2
Sodium-dependent serotonin transporter (Homo sapiens), sequence (P31645 whole entry, looked up): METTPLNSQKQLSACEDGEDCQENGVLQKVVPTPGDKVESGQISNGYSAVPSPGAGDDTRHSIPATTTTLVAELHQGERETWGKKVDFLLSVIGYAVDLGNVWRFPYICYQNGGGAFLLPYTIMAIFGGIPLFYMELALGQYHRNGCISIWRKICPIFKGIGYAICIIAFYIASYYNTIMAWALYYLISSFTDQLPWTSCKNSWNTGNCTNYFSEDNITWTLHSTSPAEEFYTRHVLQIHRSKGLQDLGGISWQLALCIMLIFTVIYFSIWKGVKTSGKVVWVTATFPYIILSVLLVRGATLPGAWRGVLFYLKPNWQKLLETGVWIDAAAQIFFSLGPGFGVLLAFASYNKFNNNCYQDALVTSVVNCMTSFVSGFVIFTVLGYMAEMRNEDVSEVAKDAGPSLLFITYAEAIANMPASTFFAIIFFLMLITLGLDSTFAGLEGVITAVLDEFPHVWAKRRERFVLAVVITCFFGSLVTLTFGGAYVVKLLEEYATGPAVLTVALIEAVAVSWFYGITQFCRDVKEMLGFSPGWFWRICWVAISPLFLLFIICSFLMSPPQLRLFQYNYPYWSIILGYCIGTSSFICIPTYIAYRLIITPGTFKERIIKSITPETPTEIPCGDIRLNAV

| Structure (SMILES) | inhibition (Rattus norvegicus [1]) | inhibition (U-937) | inhibition [2] | inhibition (Rattus norvegicus [3]) | Activity (Mus musculus [4]) | Activity (Rattus norvegicus [5]) | Activity (Mus musculus [6]) | Activity (Mus musculus [7]) | inhibition [8] | inhibition [9] | inhibition [10] | inhibition [11] | inhibition [12] | inhibition [13] | inhibition [14] | inhibition [15] | inhibition [16] | inhibition [17] | inhibition [18] | inhibition (CHO) | also measured |
| --- | --- | --- | --- | --- | --- | --- | --- | --- | --- | --- | --- | --- | --- | --- | --- | --- | --- | --- | --- | --- | --- |
| Cc1cccc(C)c1OCCOCCN[C@@H](C)CO | 17.7% | 4.6% | 28.3% | 5.8% | inactive | inactive | inactive | inactive | 3% | 5.7% | -6.7% | 2.2% | -4.4% | 2.7% | 22.8% | 37.2% | 4.4% | 15.7% | 5.7% | -2.2% | inhibition [19]: 54%; inhibition [20]: 3%; inhibition (Rattus norvegicus [21]): 4.8%; inhibition [22]: 63.9%; inhibition [23]: 78.8%; inhibition [24]: 15.4%; inhibition (Jurkat): 95.6%; inhibition [25]: -2%; inhibition (Rattus norvegicus [26]): 79%; inhibition (Rattus norvegicus [27]): 4.6%; inhibition [28]: 16.2%; inhibition [29]: 91.4% |
| Cc1cccc(C)c1OCCOCCN[C@H](C)CO | 0.8% | 5.1% | 32.3% | 9.6% | inactive | inactive | inactive | inactive | -1.8% | 2% | -3.9% | -3.6% | -3.4% | 2.9% | 6% | 20.8% | 8.5% | 11.2% | 8.6% | -1.7% | inhibition [19]: 29.3%; inhibition [20]: 14.9%; inhibition (Rattus norvegicus [21]): 3.5%; inhibition [22]: 70.6%; inhibition [23]: 89.4%; inhibition [24]: 6.7%; inhibition (Jurkat): 92.9%; inhibition [25]: -5.5%; inhibition (Rattus norvegicus [26]): 54.9%; inhibition (Rattus norvegicus [27]): -7.6%; inhibition [28]: 24.5%; inhibition [29]: 96.5% |
